# Active and inactive are the calls of the source. The calls are words filed in the database; no cut-off is given here.
# Assays:
# [1] = Cmax in rat at 5 mg/kg, po; type: ADME, organism-based; design: dose 5 mg/kg, route oral; settings: in vivo
# [2] = tested on: Mus musculus; assay: In-vivo antagonist activity at GR in nude mouse xenografted with human OVCAR5 cells assessed as reduction in dexamethasone-induced FKBP5 gene expression at 25 to 75 mg/kg, po dosed as gavage and measured after 6 hrs by RT-qPCR method; type: functional, organism-based
# How it was run: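 OVCAR5 xenograft mice received dexamethasone 0.5 mg/kg by intraperitoneal injection with or without a single oral gavage dose of the antagonist at 25, 50 or 75 mg/kg. Tumors and plasma collected 6 h later. Tumor FKBP5 mRNA measured by RT-qPCR. Unbound plasma concentration of the antagonist determined, n = 4 mice per group. FKBP5 effects tested by one-way ANOVA with Dunnett's test versus the vehicle group.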
# [3] = tested on: OVCAR-5; assay: Antitumor activity against human OVCAR5 cells xenografted in chronic cortisol treated nude mouse assessed as reduction in tumor volume at 75 mg/kg, po BID dosed via gavage; type: functional, organism-based
# How it was run: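 Cortisol given in drinking water at 100 mg/L before tumor implantation and throughout the study. Mice bearing established OVCAR5 xenografts, n = 10 per group. Gemcitabine 100 mg/kg and carboplatin 60 mg/kg given every 3 days for 4 doses. Antagonist given at 75 mg/kg twice daily by oral gavage for the whole study. Tumor volume tracked, mean ± SEM, with significance assessed on day 21.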
# [4] = target: T1, Mineralocorticoid receptor (Homo sapiens, UniProt P08235); assay: Antagonist activity at human MR expressed in CHO-K1 cells assessed as reduction in aldosterone-induced protein interaction between MR and its coactivator SRC at 5 uM incubated for 24 hrs by beta-galactosidase based chemiluminescence assay; type: cell-based; settings: cho-k1, 24 h
# T1 sequence (P08235 whole entry): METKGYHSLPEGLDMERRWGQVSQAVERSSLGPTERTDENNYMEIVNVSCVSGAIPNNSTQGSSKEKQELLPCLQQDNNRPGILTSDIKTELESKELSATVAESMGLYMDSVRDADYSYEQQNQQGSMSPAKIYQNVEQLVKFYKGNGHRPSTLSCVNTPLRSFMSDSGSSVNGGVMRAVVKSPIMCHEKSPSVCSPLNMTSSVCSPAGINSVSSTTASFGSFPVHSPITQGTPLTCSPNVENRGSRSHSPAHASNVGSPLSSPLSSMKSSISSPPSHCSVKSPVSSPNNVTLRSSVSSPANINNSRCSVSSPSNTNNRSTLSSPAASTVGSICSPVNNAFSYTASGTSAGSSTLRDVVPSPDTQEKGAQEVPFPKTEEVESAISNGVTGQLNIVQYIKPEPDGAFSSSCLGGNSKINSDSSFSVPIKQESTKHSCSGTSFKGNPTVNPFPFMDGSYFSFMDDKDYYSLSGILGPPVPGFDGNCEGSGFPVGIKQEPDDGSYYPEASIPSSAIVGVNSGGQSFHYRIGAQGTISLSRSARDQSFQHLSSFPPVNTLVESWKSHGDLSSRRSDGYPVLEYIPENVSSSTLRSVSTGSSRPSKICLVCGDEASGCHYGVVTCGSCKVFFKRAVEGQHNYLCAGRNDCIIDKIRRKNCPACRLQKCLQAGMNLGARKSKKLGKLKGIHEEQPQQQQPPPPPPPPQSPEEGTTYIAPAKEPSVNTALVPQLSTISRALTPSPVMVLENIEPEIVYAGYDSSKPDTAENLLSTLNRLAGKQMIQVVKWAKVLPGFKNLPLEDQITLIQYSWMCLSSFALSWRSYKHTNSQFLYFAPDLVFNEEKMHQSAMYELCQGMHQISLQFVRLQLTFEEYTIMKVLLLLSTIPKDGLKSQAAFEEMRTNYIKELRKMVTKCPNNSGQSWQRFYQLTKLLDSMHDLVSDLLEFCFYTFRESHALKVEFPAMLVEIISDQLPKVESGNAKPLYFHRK
# [5] = Oral bioavailability in mouse at 5 mg/kg; type: ADME, organism-based; settings: in vivo
# [6] = AUC in mouse at 5 mg/kg, po; type: ADME, organism-based; settings: in vivo
structure (smiles),measurement,setting,value
CC(C)N(C)c1ccc([C@H]2C[C@@]3(C)[C@@H](CC[C@@]3(O)C#CC(C)(C)C)[C@@H]3CCC4=CC(=O)CC[C@@H]4[C@H]32)cc1,Cmax,[1],149 ng/mL
same,inhibition,[2],Dose-dependent effect
same,TGI,[3],inactive
same,inhibition (INH),[4],Not Active
same,bioavailability,[5],21%
same,AUC,[6],644 ng·h/mL

# From ChEMBL document CHEMBL4145686, “Discovery of a Potent and Selective Steroidal Glucocorticoid Receptor Antagonist (ORIC-101)” (J Med Chem, 2018)
